# Only some compounds are listed: those with a hit (about 3% of all), similar ones and a draw of the others.
# S1P1 ag-PAM: S1P1 (human) agonism or agonism potentiation; P21453; S1P1 CRE-bla cells, forskolin, beta-lactamase FRET, potentiator mode; S1P1 agonist co-added at EC20, 2 nM; 100% = saturating reference agonist, 0% = basal; activation, % at 9.5 µM; actives 0.57% (n = 56,000);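 active = activation above a cutoff set at the mean activation of all tested compounds plus 3 SD, cut at about 54% in these data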;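 also: forskolin at 4 µM as EC80 and the EC20 agonist is SEW2871; 100% = SEW2871 at its EC100 plus forskolin at EC80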
# 5HT1E antag: 5-HT1E (human) receptor antagonism | P28566 | actives 0.99% (n = 65,000) | AID 571 | inhibition, % at 6 µM | CHO 5-HT1E Ga15 NFAT-bla reporter, FRET, antagonist;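 active = inhibition above a set limit, the mean inhibition across every tested compound plus 3 SD, cut at about 29% in these data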;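 also: signal is the 460 over 535 nm emission ratio of beta-lactamase substrate; 0% = agonist plus DMSO wells and 100% = wells without agonist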
# Target sequence (P28566 whole entry, looked up): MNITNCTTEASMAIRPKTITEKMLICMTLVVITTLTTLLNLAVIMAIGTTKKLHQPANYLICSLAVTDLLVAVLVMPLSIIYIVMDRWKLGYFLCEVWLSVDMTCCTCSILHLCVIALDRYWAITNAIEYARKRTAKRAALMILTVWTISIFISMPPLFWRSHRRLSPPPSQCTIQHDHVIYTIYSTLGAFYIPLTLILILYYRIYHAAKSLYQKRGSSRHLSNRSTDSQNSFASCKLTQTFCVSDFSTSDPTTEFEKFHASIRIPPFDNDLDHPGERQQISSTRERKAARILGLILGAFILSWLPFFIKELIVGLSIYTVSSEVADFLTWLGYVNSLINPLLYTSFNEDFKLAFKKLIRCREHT
# S1P3 agonist: agonists of human S1P3 receptor | AID 373 | S1P3 NFAT-BLA reporter cells, agonism, FRET ratio; relative to 1 µM S1P, basal subtracted | activation, % at 4.5 µM | actives 0.1% (n = 60,000);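 active = activation above the screen-wide mean plus 3 SD, cut at about 4.5% in these data, passing the limit was not always enough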
#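 Assay system: CHO cells stably expressing human S1P3, Gα16 and NFAT-β-lactamase reporter. Timing: overnight plating, 4 h compound 37 °C, 2 h substrate RT. Signal: β-lactamase FRET emission ratio 460/535 nm. Measure: percent activation versus median 1 µM S1P response, basal-subtracted, per plate. Repeats: primary screen single test, confirmation screen in triplicate.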
# 5HT1a ag: activates the human 5-HT1a serotonin receptor; actives 0.56% (n = 65,000); P08908; AID 567; CHO 5-HT1a Ga15 NFAT-bla reporter, FRET ratio; 0% basal, 100% maximal reference agonist; activation, % at 10 µM;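 active = activation above the screen-wide mean activation plus 3 SD, cut at about 19% in these data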;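 also: 0% = DMSO wells and 100% = 5-CT at EC100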
# HTR1E agonist: agonists of human 5-HT1E serotonin receptor. P28566. CHO 5-HT1E Ga15 NFAT-bla reporter, FRET; 0% DMSO wells, 100% control agonist wells. activation, % at 6 µM. actives 0.69% (n = 65,000). AID 574;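 active = activation above a set limit, the screen-wide mean activation plus 3 SD, cut at about 8.5% in these data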;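 also: 100% = positive control agonist at 1 µM giving full maximal response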
# 5HT1a antag: antagonists of human 5-HT1a serotonin receptor; inhibition, % at 10 µM; CHO 5-HT1a Ga15 NFAT-bla reporter, antagonist mode; actives 0.68% (n = 62,000); AID 612;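 active = inhibition above the mean of all tested compounds plus 3 SD, cut at about 43% in these data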;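 also: receptor stimulated by 5-CT agonist at 100 nM near EC80; beta-lactamase reporter measured by ratiometric fluorescence of a cleavable substrate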
# Numbers without * were called inactive; . = no result given.
SMILES,S1P1 ag-PAM,5HT1E antag,S1P3 agonist,5HT1a ag,HTR1E agonist,5HT1a antag
CN(C)c1oc(-c2ccc(OCc3ccccc3)cc2)nc1C#N,72.1*,2.3,-0.9,-0.4,1.5,-11.9
Cc1cccc2cc(C#N)c(N3CCN(C)CC3)nc12,-15.6,-5.3,-0.2,1.5,23.4*,-2.7
CCN1CCN(C(=O)CS(=O)Cc2nc(-c3ccc(OC)cc3)oc2C)CC1 (centres undefined),2.0,-4.1,-0.6,-2.7,0.3,-10.2
CCn1cc(C(=O)NCc2ccc(C)o2)c2cc(OC)c(OC)cc2c1=O,-37.9,29.0*,-0.4,0.7,-0.6,10.4
O=C(CCCN1CCC(c2ccccc2)C1)c1ccc2c(c1)OCCO2 (centres undefined),-9.9,-1.1,-0.3,5.8,7.8,81.8*
C=CCC1(O)C(=O)Nc2ccccc21 (centres undefined),6.7,8.4,-0.8,-0.7,-1.1,3.7
COc1ccc(CCN2C(=O)c3[nH]nc(-c4ccccc4O)c3C2c2ccccc2)cc1OC (centres undefined),-2.0,6.0,-1.0,0.6,0.9,34.7
Cc1ccc(-c2noc(CCC(=O)NCCN3CCN(Cc4ccccc4)CC3)n2)cc1,-10.8,2.4,-0.3,-2.9,0.0,13.0
CCOc1ccc(S(=O)(=O)Nc2ccc(Cl)cn2)c(C)c1C,43.0,-2.8,-1.0,-0.1,-0.7,13.9
COc1cccc(OCC(O)CN2CCC(Cc3ccccc3)CC2)c1 (centres undefined),2.0,-0.8,-0.6,8.8,1.2,51.7*
CCOc1ccc(C2=Nn3c(nnc3-c3cccnc3)SC2)cc1,-14.5,-21.4,-0.4,-1.3,0.4,.
COc1ccc(-c2nc(CS(=O)CC(=O)NCc3ccco3)c(C)o2)cc1OC (centres undefined),-1.4,29.2*,0.2,0.2,0.0,6.2
CSc1nc2ccc(NC(=O)C3CC(=O)N(Cc4ccco4)C3)cc2s1 (centres undefined),.,9.8,.,-1.0,-0.3,3.9
O=C(Nc1ccc2c(c1)OCCO2)C1CCCN1S(=O)(=O)c1cccc2cccnc12 (centres undefined),6.2,0.6,-0.1,75.4*,-0.6,4.7
O=C(COc1ccc(Cl)cc1)NC1CCSC1=O (centres undefined),-2.3,4.0,0.5,-1.0,-1.3,-21.6
C/C=C(\CS(=O)(=O)c1ccccc1)S(=O)(=O)c1ccccc1,.,8.7,-0.1,0.1,-0.4,34.8
Cc1cc(C(=O)CSc2nnnn2C)c(C)n1-c1cccc(F)c1,93.3*,-2.5,2.8,-1.0,-0.1,-12.9
CN1C(=O)N(S(=O)(=O)c2ccc(F)c(F)c2F)C(=O)C1(C)C,-2.2,-13.1,0.4,-0.5,0.0,-19.4
Cc1cc(C)nc(SC2=CS(=O)(=O)c3ccccc32)n1,43.0,27.6,-1.0,-0.4,1.0,27.8
Oc1c(C(Nc2nc3ccccc3s2)c2ccco2)ccc2cccnc12 (centres undefined),5.1,34.5*,-2.2,5.6,-0.6,61.6*
Cc1cccc(NC(=O)C2c3ccccc3C(=O)N3CCc4ccccc4C23)n1 (centres undefined),-13.5,-5.7,-0.2,-1.6,-1.1,3.7
O=C(NCCN1CCN(Cc2ccccc2)CC1)C1c2ccccc2C(=O)N2CCc3ccccc3C12 (centres undefined),12.9,10.3,-0.8,-1.0,1.5,59.3*
Cc1ccc(-n2c(C)cc(C(=O)CSc3nnnn3C)c2C)cc1,87.0*,-2.3,-0.1,-0.8,0.2,-3.8
[O-][n+]1onc2c1CCc1c-2nn(-c2ccccc2Cl)[n+]1[O-],29.1,33.6*,-1.7,-4.8,-0.5,60.5*
O=C(NC1CCCCC1)C1CCCN1S(=O)(=O)c1cccc2nsnc12 (centres undefined),-14.0,10.2,-0.2,-2.1,-1.0,-5.8
COc1ccc(-n2nnnc2-c2cccc(OC)c2)cc1,-0.8,34.6*,-0.3,-1.9,-0.8,20.1
CC1(C)CC(=O)C2=C(C1)Nc1ccccc1NC2c1nc2ccccc2[nH]1 (centres undefined),0.8,34.0*,-0.4,0.2,0.3,-5.5
Cc1cc(C(=O)NCc2ccccc2Br)no1,-15.0,1.0,-0.7,-2.2,0.1,-2.7
Cc1ccc(CCNC(=O)C2CCC(=O)N2Cc2cccnc2)cc1 (centres undefined),-3.4,3.2,-0.4,0.2,0.9,-4.9

# Assay outcomes as filed in PubChem.
